Key:
[1] = tested on: human lung cancer A549 cells; assay: MTT cytotoxicity screening on human lung cancer cells; type: cell-based; details: for IC50: Homo sapiens, A549, 72 h, read-out: A549 IC50; for SI (selectivity index): ratio of IC50 values against Wi-38 and A549 cells
In short: (§1)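 A549 and Wi-38 cells, sourced from the National Cancer Institute (Cairo), grown in RPMI-1640 with L-glutamine, 10% FBS and 1% penicillin-streptomycin at 37 °C, 5% CO2. Seeded in triplicate at 5 × 10^4 cells, then exposed next day to test compound at 0.01, 0.1, 1, 10 and 100 µM. Viability measured by MTT relative to untreated control, and IC50 computed.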

[2] = tested on: normal human lung fibroblasts (Wi-38); assay: MTT cytotoxicity screening on normal human lung fibroblasts; type: cell-based; details: WI-38, 72 h, read-out: Wi-38 EC50
In short: as §1

CDK2 = CDK2 (Homo sapiens, UniProt P24941); assay: In vitro CDK2 inhibition, CDK2 luminescence kinase assay kit; type: biochemical

| SMILES | IC50 [1] [nM] | SI (selectivity index) [1] | EC50 [2] [nM] | % inhibition ± SD at [10 μM] of CDK2 (CDK2; 10 μM) [%] | IC50 (CDK2; CDK2 IC50, serial dilutions 0.01–10 μM, mean ± SD of three replicates) [nM] | inhibition at 10 µM (CDK2; read-out: % inhibition ± SD at [10 μM] of CDK2, 10 μM) [%] |
| --- | --- | --- | --- | --- | --- | --- |
| O=C(c1nc2ccccc2[nH]1)[C@H]1[C@H](c2ccco2)[C@H]2CCCN2[C@@]12c1ccccc1-c1nc3ccccc3nc12 [Compound 4a, (1H-Benzo[d]imidazol-2-yl)((1'S,2'S,7a’R,11R)-1'-(furan-2-yl)-1',2',5',6',7',7a’-hexahydrospiro[indeno[1,2-b]quinoxaline-11,3'-pyrrolizin]-2'-yl)methanone] | 82 ± 2 | 7.402 | 607 ± 50 | – | – | – |
| O=C(c1nc2ccccc2[nH]1)[C@H]1[C@H](c2ccc(Cl)cc2Cl)[C@H]2CCCN2[C@@]12c1ccccc1-c1nc3ccccc3nc12 [Compound 4b, (1H-Benzo[d]imidazol-2-yl)((1'R,2'S,7a’R,11R)-1'-(2,4-dichlorophenyl)-1',2',5',6',7',7a’-hexahydrospiro[indeno[1,2-b]quinoxaline-11,3'-pyrrolizin]-2'-yl)methanone] | 225 ± 5 | 3.942 | 887 ± 11 | – | – | – |
| O=C(c1nc2ccccc2[nH]1)[C@H]1[C@H](c2ccc(F)cc2)[C@H]2CCCN2[C@@]12c1ccccc1-c1nc3ccccc3nc12 [Compound 4c, (1H-Benzo[d]imidazol-2-yl)((1'R,2'S,7a’R,11R)-1'-(4-fluorophenyl)-1',2',5',6',7',7a’-hexahydrospiro[indeno[1,2-b]quinoxaline-11,3'-pyrrolizin]-2'-yl)methanone] | 206 ± 9 | 1.053 | 217 ± 7 | – | – | – |
| O=C(c1nc2ccccc2[nH]1)[C@H]1[C@H](c2ccc(Br)cc2)[C@H]2CCCN2[C@@]12c1ccccc1-c1nc3ccccc3nc12 [Compound 4d, (1H-Benzo[d]imidazol-2-yl)((1'R,2'S,7a’R,11R)-1'-(4-bromophenyl)-1',2',5',6',7',7a’-hexahydrospiro[indeno[1,2-b]quinoxaline-11,3'-pyrrolizin]-2'-yl)methanone] | 135 ± 2 | 1.303 | 176 ± 2 | – | – | – |
| O=C(c1nc2ccccc2[nH]1)[C@H]1[C@H](c2cccc(F)c2)[C@H]2CCCN2[C@@]12c1ccccc1-c1nc3ccccc3nc12 [Compound 4e, (1H-Benzo[d]imidazol-2-yl)((1'R,2'S,7a’R,11R)-1'-(3-fluorophenyl)-1',2',5',6',7',7a’-hexahydrospiro[indeno[1,2-b]quinoxaline-11,3'-pyrrolizin]-2'-yl)methanone] | 321 ± 5 | 3.429 | 1100 ± 205 | – | – | – |
| O=C(c1nc2ccccc2[nH]1)[C@H]1[C@H](c2cccs2)[C@H]2CCCN2[C@@]12c1ccccc1-c1nc3ccccc3nc12 [Compound 4g, (1H-Benzo[d]imidazol-2-yl)((1'S,2'S,7a’R,11R)-1'-(thiophen-2-yl)-1',2',5',6',7',7a’-hexahydrospiro[indeno[1,2-b]quinoxaline-11,3'-pyrrolizin]-2'-yl)methanone] | 182 ± 4 | 1.384 | 252 ± 1 | – | – | – |
| O=C(c1nc2ccccc2[nH]1)[C@H]1[C@H](c2ccccc2)[C@H]2CCCN2[C@@]12c1ccccc1-c1nc3ccccc3nc12 [Compound 4h, (1H-Benzo[d]imidazol-2-yl)((1'R,2'S,7a’R,11R)-1'-phenyl-1',2',5',6',7',7a’-hexahydrospiro[indeno[1,2-b]quinoxaline-11,3'-pyrrolizin]-2'-yl)methanone] | 177 ± 3 | 1.090 | 193 ± 10 | – | – | – |
| O=c1[nH]cc(F)c(=O)[nH]1 [Compound 5-Fu, 5-fluorouracil, reference compound] | 3780 ± 520 | 1.107 | 4190 ± 168 | – | – | – |
| O=C(c1nc2ccccc2[nH]1)[C@H]1[C@H](c2ccco2)C2CC3CCCCC3N2[C@@]12c1ccccc1-c1nc3ccccc3nc12 (stereo partly drawn) [Compound 6a, (1H-Benzo[d]imidazol-2-yl)((1'S,2'S,11R)-1'-(furan-2-yl)-1',2',4a’,5',6',7',8',8a’,9',9a’-decahydrospiro[indeno[1,2-b]quinoxaline-11,3'-pyrrolo[1,2-a]indol]-2'-yl)methanone] | 98 ± 6 | 1.142 | 112 ± 1 | – | – | – |
| O=C(c1nc2ccccc2[nH]1)[C@H]1[C@H](c2ccc(Cl)cc2Cl)C2CC3CCCCC3N2[C@@]12c1ccccc1-c1nc3ccccc3nc12 (stereo partly drawn) [Compound 6b, (1H-Benzo[d]imidazol-2-yl)((1'R,2'S,11R)-1'-(2,4-dichlorophenyl)-1',2',4a’,5',6',7',8',8a’,9',9a’-decahydrospiro[indeno[1,2-b]quinoxaline-11,3'-pyrrolo[1,2-a]indol]-2'-yl)methanone] | 54 ± 8 | 6.648 | 359 ± 8 | 70.72 ± 2.8 | 177 | 70.7 |
| O=C(c1nc2ccccc2[nH]1)[C@H]1[C@H](c2ccc(F)cc2)C2CC3CCCCC3N2[C@@]12c1ccccc1-c1nc3ccccc3nc12 (stereo partly drawn) [Compound 6c, (1H-Benzo[d]imidazol-2-yl)((1'R,2'S,11R)-1'-(4-fluorophenyl)-1',2',4a’,5',6',7',8',8a’,9',9a’-decahydrospiro[indeno[1,2-b]quinoxaline-11,3'-pyrrolo[1,2-a]indol]-2'-yl)methanone] | 139 ± 3 | 1.208 | 168 ± 19 | – | – | – |
| O=C(c1nc2ccccc2[nH]1)[C@H]1[C@H](c2ccc(Br)cc2)C2CC3CCCCC3N2[C@@]12c1ccccc1-c1nc3ccccc3nc12 (stereo partly drawn) [Compound 6d, (1H-Benzo[d]imidazol-2-yl)((1'R,2'S,11R)-1'-(4-bromophenyl)-1',2',4a’,5',6',7',8',8a’,9',9a’-decahydrospiro[indeno[1,2-b]quinoxaline-11,3'-pyrrolo[1,2-a]indol]-2'-yl)methanone] | 87 ± 3 | 0.885 | 77 ± 1 | – | – | – |
| O=C(c1nc2ccccc2[nH]1)[C@H]1[C@H](c2cccc(F)c2)C2CC3CCCCC3N2[C@@]12c1ccccc1-c1nc3ccccc3nc12 (stereo partly drawn) [Compound 6e, (1H-Benzo[d]imidazol-2-yl)((1'R,2'S,11R)-1'-(3-fluorophenyl)-1',2',4a’,5',6',7',8',8a’,9',9a’-decahydrospiro[indeno[1,2-b]quinoxaline-11,3'-pyrrolo[1,2-a]indol]-2'-yl)methanone] | 137 ± 16 | 0.832 | 114 ± 3 | – | – | – |
| COc1ccc([C@@H]2C3CC4CCCCC4N3[C@@]3(c4ccccc4-c4nc5ccccc5nc43)[C@H]2C(=O)c2nc3ccccc3[nH]2)cc1 (stereo partly drawn) [Compound 6f, (1H-Benzo[d]imidazol-2-yl)((1'R,2'S,11R)-1'-(4-methoxyphenyl)-1',2',4a’,5',6',7',8',8a’,9',9a’-decahydrospiro[indeno[1,2-b]quinoxaline-11,3'-pyrrolo[1,2-a]indol]-2'-yl)methanone] | 107 ± 2 | 5.130 | 549 ± 10 | – | – | – |
| O=C(c1nc2ccccc2[nH]1)[C@H]1[C@H](c2cccs2)C2CC3CCCCC3N2[C@@]12c1ccccc1-c1nc3ccccc3nc12 (stereo partly drawn) [Compound 6g, (1H-Benzo[d]imidazol-2-yl)((1'S,2'S,11R)-1'-(thiophen-2-yl)-1',2',4a’,5',6',7',8',8a’,9',9a’-decahydrospiro[indeno[1,2-b]quinoxaline-11,3'-pyrrolo[1,2-a]indol]-2'-yl)methanone] | 84 ± 4 | 1.952 | 164 ± 60 | – | – | – |
| O=C(c1nc2ccccc2[nH]1)[C@H]1[C@H](c2ccccc2)C2CC3CCCCC3N2[C@@]12c1ccccc1-c1nc3ccccc3nc12 (stereo partly drawn) [Compound 6h, (1H-Benzo[d]imidazol-2-yl)((1'R,2'S,11R)-1'-phenyl-1',2',4a’,5',6',7',8',8a’,9',9a’-decahydrospiro[indeno[1,2-b]quinoxaline-11,3'-pyrrolo[1,2-a]indol]-2'-yl)methanone] | 202 ± 6 | 0.856 | 173 ± 1 | – | – | – |
